Laboratory results: ChEMBL document CHEMBL1154198, “Chemical genetics of Plasmodium falciparum” (Nature, 2010)

Legend:
Trypanosoma brucei = experiment: ST_JUDE: Cytotoxicity using luciferase to measure ATP as an indicator of the viability of Trypanosoma brucei; type: functional, organism-based
Plasmodium falciparum [1] = experiment: ST_JUDE: Cytotoxicity against Plasmodium falciparum Dd2; type: functional, organism-based
Toxoplasma gondii = experiment: ST_JUDE: Growth inhibition of to Toxoplasma gondii, in human U-2OS cells, as measured by luciferase.; type: functional, organism-based; conditions: RH, U2OS
Summary of the method: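 T. gondii parasites engineered to express luciferase; drug sensitivity read by luminescence.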

Plasmodium falciparum [2] = experiment: ST_JUDE: Plasmodium falciparum K1 EC50 (uM) as measured by SYBR green dye; type: functional, organism-based
Plasmodium falciparum [3] = experiment: ST_JUDE: Plasmodium falciparum 3D7 EC50 (uM) as measured by SYBR green dye; type: functional, organism-based
Plasmodium falciparum [4] = experiment: ST_JUDE: Cytotoxicity against Plasmodium falciparum 3D7; type: functional, organism-based
Summary of the method: (§1)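 Asexual P. falciparum grown in human erythrocytes, exposed to compounds for 72 h, and growth read as the DNA quantity in treated versus control cultures. Dose-response run at 12 concentrations from 10 μM to 5 nM.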

Plasmodium falciparum [5] = experiment: ST_JUDE: Cytotoxicity against Plasmodium falciparum V1/S; type: functional, organism-based
Plasmodium falciparum [6] = experiment: ST_JUDE: Cytotoxicity against Plasmodium falciparum D10 transfected with yeast DHOD; type: functional, organism-based
Plasmodium falciparum [7] = experiment: ST_JUDE: Cytotoxicity against Plasmodium falciparum W2; type: functional, organism-based
Plasmodium falciparum [8] = experiment: ST_JUDE: Cytotoxicity against Plasmodium falciparum SB-A6; type: functional, organism-based
[9] = ST_JUDE: Cytotoxicity using luciferase to measure ATP as an indicator of the viability of human Burkitt''s lymphoma lymphoblast cells (Raji); type: toxicity, cell-based
[10] = ST_JUDE: Cytotoxicity using luciferase to measure ATP as an indicator of the viability of human epithelial hepatocellular carcinoma cells (HepG2); type: toxicity, cell-based
[11] = ST_JUDE: Cytotoxicity using luciferase to measure ATP as an indicator of the viability of human foreskin fibroblast cells (BJ); type: toxicity, cell-based
[12] = ST_JUDE: Cytotoxicity using luciferase to measure ATP as an indicator of the viability of human epithelial embryonic kidney cells (HEK293); type: toxicity, cell-based
Plasmodium falciparum [13] = experiment: ST_JUDE: Cytotoxicity against Plasmodium falciparum K1; type: functional, organism-based; summary of the method: as §1
Leishmania major = experiment: ST_JUDE: Cytotoxicity using Alamar Blue to measure viability of Leishmania major; type: functional, organism-based
Summary of the method: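 L. major promastigotes; drug susceptibility read with Alamar Blue.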

SMILES | EC50 (Trypanosoma brucei) | EC50 (Plasmodium falciparum [1]) | EC50 (Toxoplasma gondii) | EC50 (Plasmodium falciparum [2]) | EC50 (Plasmodium falciparum [3]) | EC50 (Plasmodium falciparum [4]) | EC50 (Plasmodium falciparum [5]) | EC50 (Plasmodium falciparum [6]) | EC50 (Plasmodium falciparum [7]) | EC50 (Plasmodium falciparum [8]) | EC50 [9] | EC50 [10] | EC50 [11] | EC50 [12] | EC50 (Plasmodium falciparum [13]) | EC50 (Leishmania major)
CCc1ccccc1NC(=O)C1c2ccccc2C(=O)N(CC(C)C)C1c1cccs1 (centres undefined) | 12.9 µM | 1.21 µM | > 23.6 µM | 0.526 µM | 0.511 µM | 0.938 µM | 1.15 µM | 1.08 µM | 0.679 µM | 1.01 µM | > 43 µM | > 43 µM | > 43 µM | > 43 µM | 1.08 µM | > 18.4 µM
CCOc1ccc(N(C(C)=O)C2=C(N(C)C)C(=O)c3ccccc3C2=O)cc1 | 1.24 µM | 0.0063 µM | 10.6 µM | 0.0075 µM | 0.0055 µM | 0.0027 µM | 0.0055 µM | 0.001 µM | 0.0085 µM | 0.001 µM | 0.353 µM | 4.82 µM | 11.2 µM | > 30.2 µM | 0.0035 µM | > 12.9 µM
COc1cc(OC)c(NC(=O)C2c3ccccc3C(=O)N(CC(C)C)C2c2cccs2)cc1Cl (centres undefined) | 7.71 µM | 0.0548 µM | > 24.7 µM | 0.0203 µM | 0.0205 µM | 0.0473 µM | 0.131 µM | 0.0719 µM | 0.016 µM | 0.0831 µM | > 45.1 µM | > 45.1 µM | > 45.1 µM | > 45.1 µM | 0.093 µM | > 19.3 µM
COc1ccc2c(c1)N(C)/C(=C/c1cccc[n+]1C)S2 | 0.643 µM | 0.472 µM | > 8.63 µM | 0.152 µM | 0.186 µM | 0.441 µM | 1.5 µM | 2.46 µM | > 4.04 µM | 1.26 µM | 6.52 µM | > 15.7 µM | > 15.7 µM | > 15.7 µM | 0.386 µM | 0.0088 µM
Cc1ccc2c(c1)N(CCO)/C(=C/c1sc3ccccc3[n+]1C)S2 | 5.2 µM | 0.197 µM | > 9.16 µM | 0.162 µM | 0.423 µM | 0.25 µM | 0.394 µM | 0.341 µM | 0.24 µM | 0.468 µM | 1.78 µM | > 16.7 µM | > 16.7 µM | > 16.7 µM | 0.33 µM | > 7.16 µM
Cc1ccc2c(c1)N(C)/C(=C/c1cccc[n+]1C)S2 | 1.05 µM | 0.645 µM | > 12.6 µM | 0.179 µM | 0.247 µM | 0.588 µM | 0.566 µM | 0.859 µM | 1.11 µM | 1.03 µM | 2.18 µM | > 23 µM | > 23 µM | > 23 µM | 0.675 µM | 0.0107 µM
CCCO/C(O)=C1\C(C)=NC2=C(C(=O)CC(c3ccc(OC)c(OC)c3)C2)C1c1ccccc1OC (centres undefined) | 10.4 µM | 0.416 µM | 16.1 µM | 0.125 µM | 0.276 µM | 0.385 µM | 0.392 µM | 0.414 µM | 0.29 µM | 0.288 µM | > 47 µM | > 47 µM | > 47 µM | > 47 µM | 0.328 µM | > 20.1 µM
O=C(c1ccccc1)N1CCN(c2ccccc2NC(=O)C(Cl)(Cl)Cl)CC1 | 26.8 µM | 2.77 µM | > 18.4 µM | 0.877 µM | 1.45 µM | 0.918 µM | 1.11 µM | 4.19 µM | > 8.65 µM | 1.34 µM | > 33.7 µM | > 33.7 µM | > 33.7 µM | > 33.7 µM | 0.838 µM | > 14.4 µM
CC(C)c1ccc(S(=O)(=O)NC2=C/C(=N\c3ccc(O)cc3)C(=O)c3ccccc32)cc1 | 0.75 µM | 0.946 µM | > 19 µM | 0.125 µM | 0.346 µM | 0.547 µM | 0.836 µM | 0.288 µM | 0.823 µM | 0.29 µM | 3.02 µM | 2.22 µM | 3.58 µM | 5.47 µM | 0.425 µM | > 14.9 µM
CC[n+]1c(/C=C/c2ccc(N(C)C)cc2)ccc2cc(OC)ccc21 | 0.343 µM | 0.174 µM | > 12.7 µM | 0.707 µM | 1.69 µM | 0.247 µM | 0.43 µM | 0.372 µM | 0.0922 µM | 0.702 µM | 0.529 µM | 2.99 µM | > 23.2 µM | > 23.2 µM | 0.471 µM | 0.0005 µM
CCOc1cc2c(cc1OCC)C(c1cc(Cl)ccc1O)NCC2 (centres undefined) | 9.49 µM | 2.01 µM | > 25.7 µM | 0.243 µM | 0.898 µM | 1.82 µM | 1.32 µM | 3.57 µM | 0.732 µM | 3.5 µM | > 46.9 µM | 21 µM | > 46.9 µM | > 46.9 µM | 0.722 µM | > 20.1 µM
Oc1ccc(Br)cc1CN1CCN(Cc2ccccc2F)CC1 | 27.2 µM | 1.79 µM | > 19.8 µM | 0.334 µM | 0.719 µM | 2.06 µM | 0.936 µM | 3.66 µM | 1.61 µM | 2.77 µM | > 36.1 µM | > 36.1 µM | > 36.1 µM | > 36.1 µM | 0.745 µM | > 15.5 µM
COc1ccc(C2CC(=O)C3=C(C2)NC(=O)CC3c2ccc(Br)cc2)cc1OC (centres undefined) | 25.6 µM | 0.75 µM | > 26 µM | 0.65 µM | 1.14 µM | 1.04 µM | 1.78 µM | 1.78 µM | 7.74 µM | 1.49 µM | > 47.5 µM | > 47.5 µM | > 47.5 µM | > 47.5 µM | 1.11 µM | > 20.3 µM
COc1ccc(C2CC(=O)NC3=C2C(=O)CC(c2ccc(F)cc2)C3)cc1OC (centres undefined) | > 39.7 µM | 1.13 µM | > 22.7 µM | 1.07 µM | 0.661 µM | 1.44 µM | 1.99 µM | 1.85 µM | 1.49 µM | 2.09 µM | > 41.4 µM | > 41.4 µM | > 41.4 µM | > 41.4 µM | 1.19 µM | > 17.7 µM
CC(C)NCC(O)Cn1c2ccc(Cl)cc2c2cc(Cl)ccc21 (centres undefined) | 0.861 µM | 0.239 µM | > 22.8 µM | 0.14 µM | 0.27 µM | 1.8 µM | 4.84 µM | 0.626 µM | 0.122 µM | 0.656 µM | 20.9 µM | 7.62 µM | > 41.6 µM | 17.7 µM | 0.477 µM | > 17.8 µM
CCn1nc(-c2ccc(C(F)(F)F)cc2)nc2c(=O)n(C)c(=O)nc1-2 | > 48 µM | 4.55 µM | > 27.4 µM | 1.37 µM | 0.779 µM | 0.403 µM | 0.225 µM | 0.613 µM | 0.0904 µM | 1.3 µM | > 50.1 µM | 2.87 µM | > 50.1 µM | > 50.1 µM | 0.246 µM | > 21.4 µM
CC1=NC2=C(C(=O)CC(c3ccc(Cl)cc3)C2)C(c2ccc(F)cc2)/C1=C(\O)OC(C)C (centres undefined) | 1.56 µM | 1.3 µM | > 21.8 µM | 0.779 µM | 0.775 µM | 0.989 µM | 0.821 µM | 0.649 µM | 0.655 µM | 0.46 µM | > 39.8 µM | > 39.8 µM | > 39.8 µM | > 39.8 µM | 0.436 µM | > 17 µM
COc1ccc(NC(=O)C2c3ccccc3C(=O)N(CC(C)C)C2c2cccs2)cc1OC (centres undefined) | 6.93 µM | 0.123 µM | > 24.1 µM | 0.0518 µM | 0.0501 µM | 0.105 µM | 0.132 µM | 0.0913 µM | 0.0496 µM | 0.09 µM | > 44 µM | > 44 µM | > 44 µM | > 44 µM | 0.11 µM | > 18.8 µM
CCCO/C(O)=C1\C(C)=NC2=C(C(=O)CC(c3ccc(OC)c(OC)c3)C2)C1c1cccc(C)c1 (centres undefined) | 11.3 µM | 1.34 µM | > 24.3 µM | 0.386 µM | 0.574 µM | 0.72 µM | 0.634 µM | 0.456 µM | 4.56 µM | 0.297 µM | > 44.3 µM | 41 µM | > 44.3 µM | > 44.3 µM | 0.39 µM | > 19 µM
